# Tests used:
# Format in all cases: functional
# Penicillium citrinum [1] = assay: Fungitoxicity against Penicillium citrinum assessed as inhibition of mycelia growth at 28 +/- 1 degC at 100 ug/mL for 96 hr by poisoned food technique
# Summary of the method: (§1)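 Poisoned food technique in Czapek's agar dishes, with test compound incorporated at 10, 100 or 1000 μg/mL. Fungus inoculated at the dish centre and incubated 96 h at 28 ± 1 °C. Percent inhibition = 100 × (mean hyphal diameter in control − mean hyphal diameter in test) / mean hyphal diameter in control. Three replicate assays per treatment and six replicate controls. Griseofulvin and Dithane M-45 served as standards.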
# Fusarium oxysporum [2] = assay: Fungitoxicity against Fusarium oxysporum assessed as inhibition of mycelia growth at 28 +/- 1 degC at 100 ug/mL for 96 hr by poisoned food technique; summary of the method: as §1
# Penicillium citrinum [3] = assay: Fungitoxicity against Penicillium citrinum assessed as inhibition of mycelia growth at 28 +/- 1 degC at 1000 ug/mL for 96 hr by poisoned food technique; summary of the method: as §1
# Penicillium citrinum [4] = assay: Fungitoxicity against Penicillium citrinum assessed as inhibition of mycelia growth at 28 +/- 1 degC at 10 ug/mL for 96 hr by poisoned food technique; summary of the method: as §1
# Fusarium oxysporum [5] = assay: Fungitoxicity against Fusarium oxysporum assessed as inhibition of mycelia growth at 28 +/- 1 degC at 1000 ug/mL for 96 hr by poisoned food technique; summary of the method: as §1
# Fusarium oxysporum [6] = assay: Fungitoxicity against Fusarium oxysporum assessed as inhibition of mycelia growth at 28 +/- 1 degC at 10 ug/mL for 96 hr by poisoned food technique; summary of the method: as §1
Compound,inhibition at 100 µg/mL (Penicillium citrinum [1]) [%],inhibition at 100 µg/mL (Fusarium oxysporum [2]) [%],inhibition at 1000 µg/mL (Penicillium citrinum [3]) [%],inhibition at 10 µg/mL (Penicillium citrinum [4]) [%],inhibition at 1000 µg/mL (Fusarium oxysporum [5]) [%],inhibition at 10 µg/mL (Fusarium oxysporum [6]) [%]
O=[N+]([O-])c1ccc([Se](=O)(=O)c2ncn([C@H]3C[C@H](O)[C@@H](CO)O3)n2)cc1,63,60,87,33,82,41
O=[N+]([O-])c1ccc([Se](=O)(=O)c2ncn([C@@H]3O[C@H](CO)[C@@H](O)[C@H]3O)n2)cc1,59,48,86,37,81,35
CC(=O)OC[C@H]1O[C@@H](n2cnc([Se](=O)(=O)c3ccc([N+](=O)[O-])cc3)n2)C[C@@H]1OC(C)=O,34,28,51,18,54,16
COc1ccc([Se](=O)(=O)c2ncn([C@@H]3O[C@H](COC(C)=O)[C@@H](OC(C)=O)[C@H]3OC(C)=O)n2)cc1,32,44,47,17,53,16
COc1ccc([Se](=O)(=O)c2ncn([C@H]3C[C@H](O)[C@@H](CO)O3)n2)cc1,48,76,76,42,91,65
CC(=O)OC[C@H]1O[C@@H](n2cnc([Se](=O)(=O)c3ccccc3)n2)[C@H](OC(C)=O)[C@@H]1OC(C)=O,30,32,38,12,41,15
CC(=O)OC[C@H]1O[C@@H](n2cnc([Se](=O)(=O)c3ccc(C)cc3)n2)[C@H](OC(C)=O)[C@@H]1OC(C)=O,42,37,51,21,52,17
CC(=O)OC[C@H]1O[C@@H](n2cnc([Se](=O)(=O)c3ccccc3)n2)C[C@@H]1OC(C)=O,32,33,42,23,45,25
Cc1ccc([Se](=O)(=O)c2ncn([C@@H]3O[C@H](CO)[C@@H](O)[C@H]3O)n2)cc1,78,80,80,69,88,62
Cc1ccc([Se](=O)(=O)c2ncn([C@H]3C[C@H](O)[C@@H](CO)O3)n2)cc1,74,75,80,67,81,61
CC(=O)OC[C@H]1O[C@@H](n2cnc([Se](=O)(=O)c3ccc(Cl)cc3)n2)[C@H](OC(C)=O)[C@@H]1OC(C)=O,39,29,53,22,55,14
O=[Se](=O)(c1ccc(Cl)cc1)c1ncn([C@@H]2O[C@H](CO)[C@@H](O)[C@H]2O)n1,65,72,97,36,100,44
CC(=O)OC[C@H]1O[C@@H](n2cnc([Se](=O)(=O)c3ccc(Cl)cc3)n2)C[C@@H]1OC(C)=O,35,26,51,16,54,15
COc1ccc([Se](=O)(=O)c2ncn([C@@H]3O[C@H](CO)[C@@H](O)[C@H]3O)n2)cc1,49,68,99,39,100,55
O=[Se](=O)(c1ccccc1)c1ncn([C@@H]2O[C@H](CO)[C@@H](O)[C@H]2O)n1,42,65,89,35,82,50
COc1ccc([Se](=O)(=O)c2ncn([C@H]3C[C@H](OC(C)=O)[C@@H](COC(C)=O)O3)n2)cc1,35,25,64,24,65,17
O=[Se](=O)(c1ccccc1)c1ncn([C@H]2C[C@H](O)[C@@H](CO)O2)n1,74,42,81,65,77,33
COC1=CC(=O)C[C@@H](C)[C@]12Oc1c(Cl)c(OC)cc(OC)c1C2=O [GRISEOFULVIN],94,95,100,90,100,91
O=[Se](=O)(c1ccc(Cl)cc1)c1ncn([C@H]2C[C@H](O)[C@@H](CO)O2)n1,65,56,75,31,81,32
CC(=O)OC[C@H]1O[C@@H](n2cnc([Se](=O)(=O)c3ccc(C)cc3)n2)C[C@@H]1OC(C)=O,31,35,42,17,45,26
CC(=O)OC[C@H]1O[C@@H](n2cnc([Se](=O)(=O)c3ccc([N+](=O)[O-])cc3)n2)[C@H](OC(C)=O)[C@@H]1OC(C)=O,41,55,62,24,65,30

# From ChEMBL document CHEMBL3046804, “Synthesis and fungicidal activity of novel 3-(substituted/unsubstituted phenylselenonyl)-1-ribosyl/deoxyribosyl-1H-1,2,4-triazole” (2012)
